According to ChEMBL document CHEMBL1156826, “Multifunctional antioxidants for the treatment of age-related diseases” (J Med Chem, 2010):
Active and inactive are the calls of the source. No cut-off for these calls is given here.

Experiments:
[1] = Binding affinity to Mg(2+) ions assessed as percent parent peaks remaining by electrospray ionization mass spectrometry; parameters: concentration or dose not given beside the values
Procedure, shortened: (§1)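 Metal ion stocks (1 mM in double-distilled water) were prepared from ammonium iron(II) sulfate, iron(III) nitrate, copper(I) chloride, copper(II) chloride, zinc chloride, magnesium chloride or calcium chloride. Each was mixed with compound at metal:compound ratios of 10:1, 1:1 and 1:10, keeping the final compound concentration at 50 μM.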

ARPE-19 [2] = assay: Antioxidant activity in human […] cells assessed as inhibition of Fenton's reagent-induced reduction of cellular glutathione level after 2 hrs by DTNB method; format: functional, cell-based
Procedure, shortened: (§2)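 Cells are pre-incubated 1 hr in FBS-free medium with 100 μM compound, then given 1 mM H2O2, or 1 mM H2O2 plus 1 mM iron(II) chloride (Fenton), for 2 hr. Cells are washed with PBS, scraped and homogenized; supernatant protein is measured by Bradford. Homogenate is deproteinized with 20% TCA, and GSH is read at 412 nm (DTNB). Values are nmol GSH/mg protein, normalized to unexposed cells (100%), in triplicate.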

[3] = Binding affinity to Zn(2+) ions assessed as percent parent peaks remaining by electrospray ionization mass spectrometry; parameters: concentration or dose not given beside the values; procedure, shortened: as §1
HAh [4] = assay: Cytoprotection in human HAh cells assessed as protection against Fenton's reagent-induced cell death after 2 hrs by MTS assay; format: functional, cell-based
Procedure, shortened: (§3)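 Cells are seeded at 1 × 10⁴ per well and pre-treated 1 hr in FBS-free medium with 100 μM compound, then given 1 mM H2O2, or 1 mM H2O2 plus 1 mM iron(II) chloride (Fenton), for 2 hr. After a PBS wash, MTS is added in blank medium for 1.5 hr at 37 °C and read at 490 nm. Results are normalized to cells without H2O2 (100%), mean ± SD of three experiments.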

SRA1 [5] = assay: Antioxidant activity in human SRA1 cells assessed as inhibition of Fenton's reagent-induced reduction of cellular glutathione level after 2 hrs by DTNB method; format: functional, cell-based; procedure, shortened: as §2
HAh [6] = assay: Antioxidant activity in human HAh cells assessed as inhibition of Fenton's reagent-induced reduction of cellular glutathione level after 2 hrs by DTNB method; format: functional, cell-based; procedure, shortened: as §2
ARPE-19 [7] = assay: Cytoprotection in human ARPE19 cells assessed as protection against Fenton's reagent-induced cell death after 2 hrs by MTS assay; format: functional, cell-based; procedure, shortened: as §3
SRA1 [8] = assay: Cytoprotection in human SRA1 cells assessed as protection against Fenton's reagent-induced cell death after 2 hrs by MTS assay; format: functional, cell-based; procedure, shortened: as §3
SRA1 [9] = assay: Cytoprotection in human SRA1 cells assessed as protection against H2O2-induced cell death after 2 hrs by MTS assay; format: functional, cell-based; procedure, shortened: as §3
[10] = Binding affinity to Ca(2+) ions assessed as percent parent peaks remaining by electrospray ionization mass spectrometry; parameters: concentration or dose not given beside the values; procedure, shortened: as §1
[11] = Binding affinity to Fe(2+) ions assessed as percent parent peaks remaining by electrospray ionization mass spectrometry; parameters: concentration or dose not given beside the values; procedure, shortened: as §1
SRA1 [12] = assay: Antioxidant activity in human SRA1 cells assessed as inhibition of H2O2-induced reduction of cellular glutathione level after 2 hrs by DTNB method; format: functional, cell-based; procedure, shortened: as §2
[13] = Binding affinity to Cu(1+) ions assessed as percent parent peaks remaining by electrospray ionization mass spectrometry; parameters: concentration or dose not given beside the values; procedure, shortened: as §1
[14] = Binding affinity to Cu(2+) ions assessed as percent parent peaks remaining by electrospray ionization mass spectrometry; parameters: concentration or dose not given beside the values; procedure, shortened: as §1
[15] = Binding affinity to Fe(3+) ions assessed as percent parent peaks remaining by electrospray ionization mass spectrometry; parameters: concentration or dose not given beside the values; procedure, shortened: as §1

Compound	Activity [1] [%]	Activity (ARPE-19 [2])	Activity [3] [%]	Activity (HAh [4])	Activity (SRA1 [5])	Activity (HAh [6])	Activity (ARPE-19 [7])	Activity (SRA1 [8])	Activity (SRA1 [9])	Activity [10] [%]	Activity [11] [%]	Activity (SRA1 [12])	Activity [13] [%]	Activity [14] [%]	Activity [15] [%]
CN(C)S(=O)(=O)N1CC(=O)N(c2ncc(O)cn2)C(=O)C1	100	Active	12.7	Active	Active	Active	Active	Active	Active	100	6.9	Active	4.2	3	8.2
CN(C)S(=O)(=O)N1CCN(c2ncc(O)cn2)CC1	100	Active	100	Active	–	Active	Active	Active	Active	100	100	Active	100	100	100
CN(C)S(=O)(=O)N1CC(=O)N(c2ncccn2)C(=O)C1	100	Active	15.3	Active	Active	Active	Active	–	inactive	100	8.1	inactive	3.6	4.4	10
CN(C)S(=O)(=O)N1CCN(c2ncccn2)CC1	100	–	100	–	–	–	–	–	inactive	100	100	inactive	100	100	100
COc1nc(N2CCN(S(=O)(=O)N(C)C)CC2)nc(OC)c1O	100	Active	100	Active	–	Active	Active	Active	Active	100	100	Active	100	100	100
COc1cc(OC)nc(N2C(=O)CN(S(=O)(=O)N(C)C)CC2=O)n1	100	Active	13.8	Active	Active	Active	Active	–	inactive	100	7.3	inactive	4.1	3.4	7.6
Cc1c(C)c2c(c(C)c1O)CCC(C)(C(=O)O)O2 (stereo unspecified)	–	–	–	–	–	Active	–	–	Active	–	–	–	–	–	–
COc1nc(N2C(=O)CN(S(=O)(=O)N(C)C)CC2=O)nc(OC)c1O	100	Active	14.6	Active	Active	Active	Active	Active	Active	100	7.5	Active	4	3.6	8.2
COc1cc(OC)nc(N2CCN(S(=O)(=O)N(C)C)CC2)n1	100	–	100	–	–	–	–	–	inactive	100	100	inactive	100	100	100
